Where a chain is given by its changes, count along the chain named.
Columns and labels:
M1 = target: T1, M1 (Rattus norvegicus, UniProt P08482); experiment: [3H]-NMS competition binding, M1 CHO membranes; settings: concentrations well above those required to fully activate M1
T1 sequence (P08482 1-460): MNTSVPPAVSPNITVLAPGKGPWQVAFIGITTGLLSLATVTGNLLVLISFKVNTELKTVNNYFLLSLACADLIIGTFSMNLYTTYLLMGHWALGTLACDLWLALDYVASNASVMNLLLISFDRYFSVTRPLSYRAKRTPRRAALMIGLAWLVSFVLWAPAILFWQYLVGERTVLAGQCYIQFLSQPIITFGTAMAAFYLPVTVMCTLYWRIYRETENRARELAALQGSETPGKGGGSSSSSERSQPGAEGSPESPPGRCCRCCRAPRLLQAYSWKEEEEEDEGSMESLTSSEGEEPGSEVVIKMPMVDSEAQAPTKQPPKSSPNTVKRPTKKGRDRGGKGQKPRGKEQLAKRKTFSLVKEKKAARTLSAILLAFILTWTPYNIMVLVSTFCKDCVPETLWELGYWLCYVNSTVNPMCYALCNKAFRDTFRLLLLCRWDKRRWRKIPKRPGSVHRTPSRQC

rM1 K392D/E397V/E401H = target: T2, rM1 K392D/E397V/E401H (Rattus norvegicus, UniProt P08482, E397V/E401H/K392D); experiment: Calcium mobilization, transiently transfected rM1 triple mutant CHO cells; format: cell-based; settings: compared with wt rM1
T2 sequence (P08482 1-460 K392D/E397V/E401H): T1 sequence (P08482 1-460) with K392D, E397V, E401H
Outline: (§1)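 CHO-K1 cells were transiently transfected overnight at 37 °C with 10 μg of mutant rat M1 cDNA in pcDNA3.1+ using Fugene 6, then plated for the calcium assay. They were loaded with 2 μM Fluo-4 AM for 1 h at 37 °C in HEPES/probenecid-buffered HBSS, pH 7.4. Test compound dose–response series were added at 19 s. Calcium mobilization was measured as fluorescence increase over basal.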

rM1 E397V = target: T3, rM1 E397V (Rattus norvegicus, UniProt P08482, E397V); experiment: Calcium mobilization, rM1 E397V mutant CHO-K1 cells; format: cell-based; settings: compared with wt rM1
T3 sequence (P08482 1-460 E397V): T1 sequence (P08482 1-460) with E397V
Outline: as §1

rM1 EE397/401DD = target: T4, rM1 EE397/401DD (Rattus norvegicus, UniProt P08482, E397D/E401D); experiment: Calcium mobilization, rM1 EE397/401DD double mutant CHO-K1 cells; format: cell-based; settings: compared with wt rM1 and triple mutant
T4 sequence (P08482 1-460 E397D/E401D): T1 sequence (P08482 1-460) with E397D, E401D

In the case of CCOC(=O)N1CCC(NCCNC(=O)c2ccccc2)CC1 [VU0184670, ethyl 4-(2-benzamidoethylamino)piperidine-1-carboxylate], the “reduction of [3H]-NMS binding to M1” value (M1) is reported as “did not reduce”, the “functional response at K392D/E397V/E401H triple mutant” value (rM1 K392D/E397V/E401H) is reported as “almost completely ablated” and the “functional activity at E397V mutant” value (rM1 E397V) is reported as “mild reduction in potency and efficacy”. For the same compound, the “functional potency and efficacy at EE397/401DD double mutant” value (rM1 EE397/401DD) was “decrease the potency and efficacy further toward the levels observed with the triple mutant”.

Reference: paper PMC3180826 (ACS chemical neuroscience, 2010)
